ChEMBL document CHEMBL3271963, “Relationship between analgetic ED50 dose and time-course brain levels N-alkylnormeperidine homologues” (J Med Chem, 1976)

How the values were obtained:
Mus musculus [1] = test: Analgetic potency in iv dosed Swiss-Webster mouse relative to meperidine; assay type: functional
Mus musculus [2] = test: Analgetic potency in iv dosed Swiss-Webster mouse; assay type: functional
Brain = test: Drug uptake in iv dosed Swiss-Webster mouse brain measured per gram of tissue; assay type: ADME, organism-based; conditions: in vivo
How it was run: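 Mice received a single iv bolus of the ³H-labelled compound into the tail vein (0.033 ml/10 g). Whole brains were removed at 5, 10, 20, 30 and 45 min (n = 6 per point) and homogenised in 0.01 N HCl with unlabelled carriers and a [¹⁴C]-N-butylnormeperidine internal standard. Samples were basified to pH 12, extracted into benzene and run on TLC. Levels came from ³H/¹⁴C ratios against a standard curve, expressed per gram, with area under the concentration-time curve.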

Liver [3] = test: Drug metabolism in iv dosed Swiss-Webster mouse liver assessed as norme-peridine concentration measured per gram of tissue over 5 to 45 mins; assay type: ADME, organism-based; conditions: in vivo
How it was run: (§1)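 Mice received a single iv bolus of the ³H-labelled N-alkylnormeperidine into the lateral tail vein (0.033 ml/10 g), with 6 animals per time point. Livers were taken at 5, 10, 20, 30 and 45 min, homogenised in 0.01 N HCl, and spiked with unlabelled parent, normeperidine and a [¹⁴C] internal standard. Samples were basified to pH 12, extracted into C₆H₆ and separated by TLC. Parent and normeperidine were quantified by ³H/¹⁴C ratio, corrected for 5.8% (v/w) residual blood, and integrated over 5–45 min.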

Liver [4] = test: Drug metabolism in iv dosed Swiss-Webster mouse liver measured per gram of tissue over 5 to 45 mins; assay type: ADME, organism-based; conditions: in vivo; how it was run: as §1

SMILES | Ratio (Mus musculus [1]) | ED50 (Mus musculus [2]) [µmol/kg] | Drug uptake (Brain) [nmol·min/g] | Drug metabolism (Liver [3]) [nmol·min] | Drug metabolism (Liver [4]) [nmol·min]
CCCCN1CCC(C(=O)OCC)(c2ccccc2)CC1.Cl | 1.7 | 19.1 | 274 | 121.7 | 83.8
CCOC(=O)C1(c2ccccc2)CCN(C)CC1.Cl [MEPERIDINE HYDROCHLORIDE] | – | 32.8 | – | 1733.1 | 926.7
CCCN1CCC(C(=O)OCC)(c2ccccc2)CC1.Cl | 0.7 | 45.9 | 828 | 917.7 | 263.3
CCCCCCN1CCC(C(=O)OCC)(c2ccccc2)CC1.Cl | 8.8 | 3.7 | 126 | 17.9 | 153.3
